Assay outcomes (PubChem)
hK5 inh – inhibitors of human kallikrein 5; Q9Y337; inhibition, % at 5 µM; actives 0.59% (n = 210,000); recombinant hK5, fluorogenic AMC substrate cleavage;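 active means inhibition of 40% or more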;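 further: 0% = enzyme controls without compound and 100% = no-enzyme blanks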
m-calpain inh – inhibitors of pig calpain II; purified calpain II, fluorogenic peptide substrate, 30 min; inhibition, % at 16 µM; actives 0.37% (n = 220,000);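 active means inhibition above about 50%, limit read from the data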
FXIIa inh – blocks human coagulation factor XIIa protease activity. P00748. purified FXIIa, Boc-QGR-AMC fluorogenic substrate, 2 h. inhibition, % at 5 µM. actives 0.3% (n = 220,000). AID 800; in the data active means inhibition above about 40%;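 further: 0% = enzyme with no compound and 100% = blank without enzyme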
Target sequence (P00748 20-372 limits assumed): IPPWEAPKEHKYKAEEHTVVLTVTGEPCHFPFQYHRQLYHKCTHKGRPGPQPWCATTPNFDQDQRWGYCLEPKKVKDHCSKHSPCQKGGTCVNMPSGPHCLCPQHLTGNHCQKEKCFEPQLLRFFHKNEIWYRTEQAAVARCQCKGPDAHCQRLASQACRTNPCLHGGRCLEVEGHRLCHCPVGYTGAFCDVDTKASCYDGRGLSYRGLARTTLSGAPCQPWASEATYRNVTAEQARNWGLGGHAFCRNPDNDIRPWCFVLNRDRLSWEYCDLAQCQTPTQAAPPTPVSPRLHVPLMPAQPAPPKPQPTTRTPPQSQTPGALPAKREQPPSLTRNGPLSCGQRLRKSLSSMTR
Target sequence (P00748 373-615 limits assumed): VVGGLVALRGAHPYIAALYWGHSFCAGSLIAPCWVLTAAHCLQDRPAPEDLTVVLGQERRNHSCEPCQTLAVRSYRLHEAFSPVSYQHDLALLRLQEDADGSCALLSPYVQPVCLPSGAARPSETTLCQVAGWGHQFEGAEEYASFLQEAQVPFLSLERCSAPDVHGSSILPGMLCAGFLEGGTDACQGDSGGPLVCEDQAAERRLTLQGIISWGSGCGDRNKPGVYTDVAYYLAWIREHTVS
Furin inh – blocks human furin protease activity; inhibition, % at 20 µM or 30 µM; actives 0.061% (n = 220,000); AID 463115; purified furin, fluorogenic substrate cleavage; in the data active means inhibition above about 25%
thrombin 1536 – thrombin (human) inhibition | AID 1046 | alpha-thrombin, Boc-VPR-AMC fluorogenic substrate cleavage | P00734 | actives 0.26% (n = 220,000) | inhibition, % at 5 µM;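 active means inhibition at or above 40%; inactive means inhibition below 40%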;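 further: 0% = enzyme with no compound and 100% = wells without enzyme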
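Test system: human alpha-thrombin; medium: pH 7.5 Tris-saline with Tween 20; times: reaction at room temperature; signal: AMC fluorescence at 355 nm excitation and 460 nm emission; also added: Boc-VPR-AMC substrate, 15 µM final; dosing: one concentration per compound, 5 µM, with 0.2% DMSO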
FXIa inh 1536 – factor XIa (human) inhibition | actives 0.14% (n = 220,000) | purified FXIa, Boc-Glu-Ala-Arg-AMC fluorogenic substrate | inhibition, % at 5 µM | P03951 | AID 798;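 active means inhibition of at least 40%; inactive means inhibition below 40%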;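 further: fluorescence of freed AMC excited at 355 nm; 0% = enzyme without compound and 100% = no enzyme blank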
* hit, by the source's call; nt = no result given. In the library only some 1.4% were active in any assay of this set; here they are far more common.

SMILES	hK5 inh	m-calpain inh	FXIIa inh	Furin inh	thrombin 1536	FXIa inh 1536
CC(C)c1ccc(O)c(NC(=S)NC(=O)c2cccnc2)c1	nt	11.7	40.6*	-0.3	2.5	20.0
O=c1c2[nH]c3cccc(Cl)c3c2ncn1CC1CCCO1 (stereo not given)	0.9	-25.1	10.6	-14.7	2.3	2.1
O=c1cc(N2CCCCC2)c(-c2ccccc2)nn1Cc1ccccc1	-1.4	15.2	5.0	10.2	-5.1	-6.0
COc1cc(C(=O)O/N=C2\C=CC(=O)C(C)=C2)cc(OC)c1OC	1.2	12.7	96.2*	-14.8	3.8	12.4
CCCCC(CCC(=O)O)(C(=O)OCC)c1csc(Nc2ccc(C)cc2)n1 (stereo not given)	8.0	-49.4	9.9	-21.9	-10.0	-0.1
COc1ccc(C(=O)CSc2nc(C(C)(C)C)nc3ccccc23)cc1	-12.0	52.5*	3.8	-6.4	2.4	-3.7
CC(Cc1ccsc1)NC(=O)CCc1nnc(COc2ccccc2)o1 (stereo not given)	4.9	-10.1	8.4	-19.9	-7.8	0.0
Cn1c(N)c(C(=O)c2cc(-c3ccncc3)nc3ccccc23)c(=O)n(C)c1=O	-0.1	-8.9	4.2	-14.6	-4.0	-2.6
CC(=O)c1cccc(NC(=O)c2csc(-n3nc(C)cc3C(F)(F)F)n2)c1	55.5*	-6.8	20.9	-19.5	19.4	10.7
C#CCOCCOCCOCCNc1nc(N2CCN(C(=O)[C@H]([C@@H](C)CC)n3cc([C@@H](N)Cc4ccc(O)cc4)nn3)CC2)nc(N2CCN(C(=O)[C@H](CCCCN)n3cc([C@@H](N)CC(C)C)nn3)CC2)n1	3.9	-29.4	9.8	-20.9	1.6	0.1
CCNc1ccc(C(=O)OC(C(=O)NC(N)=O)C(C)C)cc1[N+](=O)[O-] (stereo not given)	54.0*	21.0	36.2	-9.6	8.2	32.5
CCN(CC)C(=O)Cn1cc(C(=O)C(=O)NCc2cccs2)c2ccccc21	4.3	-15.2	11.3	-29.5	0.2	0.2
O=C(O)c1cccnc1SCc1cccc(Cl)c1	-9.5	-35.8	9.2	-8.6	-10.0	-0.5
Cc1nc(SCC(=O)c2ccccc2)[nH]c(=O)c1Oc1ccc(Cl)cc1	64.4*	35.2	22.5	0.5	33.5	29.0
CCn1c(C)c(CCC(=O)O)c(=O)n2nc(-c3ccccc3OC)cc12	-11.5	-165.5	12.6	26.6*	0.4	3.6
COC(=O)c1ccc(C)c(N(CCO)CCO)c1	56.5*	9.3	9.7	-20.4	24.4	4.3
CSCCC(N=C(NS(=O)(=O)c1ccccc1)c1ccccc1)C(=O)O (stereo not given)	3.8	-30.0	12.1	-9.6	-3.8	3.2
CO/N=C(\N)c1nonc1N	21.9	7.7	24.8	-10.4	16.9	57.6*
O=[N+]([O-])c1cccc(S(=O)(=O)Nc2nc3ccccc3nc2Nc2cccc(S(=O)(=O)N3CCCCC3)c2)c1	7.7	82.0*	10.6	-15.7	-3.6	6.6
COc1ccc(-c2cc(C(=O)c3c(N)n(C)c(=O)n(C)c3=O)c3ccccc3n2)cc1OC	20.2	18.4	42.0*	-2.6	9.9	39.1
Cc1ccccc1NC(=S)N(CCc1c(C)[nH]c2ccc(F)cc12)Cc1cccnc1	1.9	63.5*	10.5	-23.0	-2.2	0.2
CCN(CC)c1ccc(NC(=S)NC(=O)c2cccs2)cc1	1.3	35.3	7.6	-12.7	-11.0	-3.9
CC(C)c1cc(C(=O)Nc2cccnc2)no1	44.7*	7.6	21.4	-20.9	13.8	5.6
Cc1cc(NS(=O)(=O)c2ccc(NC(=S)NC(=O)c3ccc(C(C)(C)C)cc3)cc2)no1	-6.5	63.5*	24.0	-25.2	-3.2	18.5
CCOc1ccc(N/C(N)=N/c2nc(CSc3nnnn3-c3ccccc3)cc(=O)[nH]2)cc1	0.0	28.2	6.0	-17.6	-4.2	0.4
SMILES	hK5 inh	m-calpain inh	FXIIa inh	Furin inh	thrombin 1536	FXIa inh 1536
Cc1cc(OC(=O)c2ccc(Cl)cc2Cl)nc(C)n1	-53.3	-17.7	45.4*	-13.0	4.1	6.5
COc1cc(/C=N/Nc2cc(C)nc(NS(=O)(=O)c3ccc(C)cc3)n2)ccc1O	-11.8	-25.1	8.5	-0.2	-7.2	1.9
Cc1ccc(-c2cc(C(=O)Nc3ccc(S(=O)(=O)Nc4onc(C)c4C)cc3)c3ccccc3n2)cc1	-4.3	14.4	2.5	-27.3	-10.7	-1.6
O=C(NC(=S)Nc1cc(C(F)(F)F)ccc1N1CCOCC1)c1ccco1	42.4*	22.0	28.0	-6.4	10.6	7.3
COc1cc(C(=O)Nc2ccc(-c3nnc(-c4ccco4)o3)cc2)cc(OC)c1OC	-8.6	-69.7	9.9	29.7*	1.8	-0.1
Nn1c(SCc2ccccc2F)nnc1-c1ccccn1	1.5	-14.3	6.3	-19.1	-0.6	1.7
CCOC(=O)N1CCN(c2c(NCc3ccccn3)c(=O)c2=O)CC1	40.3*	-15.6	6.1	-14.2	-3.9	-7.4
NC(=O)c1cc[n+](CC(=O)c2ccc(NC(=O)c3ccccc3)cc2)cc1	-5.3	-2.5	3.6	-16.0	-3.9	-3.6
O=C(NC(C(=O)c1ccccc1)N1CCCCCC1)c1ccco1 (stereo not given)	-5.4	-0.1	11.1	-7.5	-13.3	3.3
CCCc1cc(C(=O)Nc2cccnc2)no1	-16.9	6.0	7.4	-14.9	-4.9	4.2
CCOC(=O)/C(=N\Nc1cccc(C(F)(F)F)c1)N1CCOCC1	52.0*	16.2	24.4	-1.9	2.6	29.0
Cc1nc(N2CCOCC2)nc(Oc2ccccc2)c1[N+](=O)[O-]	5.2	24.8	13.3	-18.5	1.3	-1.7
Cc1ccc(NC(=O)Nc2ncccc2C)cc1	-19.0	-23.8	13.3	-17.6	1.6	1.6
O=C(CN(Cc1ccccc1)S(=O)(=O)c1ccc2c(c1)OCCO2)N/N=C/c1ccc(F)cc1	-9.5	-32.2	17.3	-1.2	-1.3	7.3
CC(C)(C)c1nc(SCC(=O)NCc2ccco2)c2ccccc2n1	-25.2	-20.2	5.1	-19.5	-0.4	1.8
O=C(CSc1nc(-c2ccccc2)nc2c1Cc1ccccc1O2)Nc1ccc(C(=O)O)cc1	-4.5	43.1	3.5	-30.1	-7.4	-4.8
CC(C)COc1ccc(CSCCNC(=S)Nc2ccccc2)cc1	-20.9	65.5*	-3.3	-3.0	36.3	-17.8
Cn1nnnc1SCC(=O)NC1CCCCC1	-19.9	56.8*	13.1	-16.0	0.9	27.0
Cc1n[nH]c(C)c1N1C(=O)c2cccc3cc(Br)cc(c23)C1=O	-2.7	13.3	14.1	-15.6	1.2	1.9
Cc1nn(-c2ccccc2)c(C)c1NC(=O)c1cccs1	49.8*	10.2	12.1	-3.0	15.8	7.0
O=C(C1CC1)N1CCc2cc(Br)cc(S(=O)(=O)N3CCCCCC3)c21	0.7	14.6	19.1	-9.9	4.8	4.3
COCCNC(=O)c1ccc(NS(=O)(=O)c2cc(C)ccc2C)cc1	41.7*	4.3	19.9	-17.4	18.0	10.6
Cc1ccc(C)c(N(CC(=O)Nc2cc(Cl)ccc2Oc2ccccc2)S(C)(=O)=O)c1	-1.0	0.0	-6.6	-22.7	-4.9	-5.0
